Source: PubChem
In the library only some 4.7% were active in any assay of this set; here they are far more common.
Jurkat NFkB inh: lowers PMA/ionomycin-induced NF-kB signal in Jurkat cells. PMA/ionomycin-induced NF-kB luciferase reporter, luminescence. inhibition, % at 4 µM. actives 0.53% (n = 330,000). AID 435003; in the data active = inhibition above about 50%
697 NFkB inh: lowers PMA/ionomycin-induced NF-kB signal in 697 B cells; 697 B-cell NF-kB luciferase reporter, 16 h; inhibition, % at 4 µM; actives 0.33% (n = 330,000); AID 435022; in the data active = inhibition above about 35%
aSyn 5UTR inh: MLPCN primary screen, SNCA 5' untranslated region | actives 0.82% (n = 300,000) | inhibition, % (tested at 7.5 µM) | alpha-synuclein 5'UTR reporter, inhibitor activity | AID 1813; in the data active = inhibition above about 60%;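 note: H4 neuroglioblastoma cells stably carrying SNCA 5'UTR luciferase fusion; 0% = DMSO wells and 100% = positive control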
VIM-2 inh: blocks Pseudomonas aeruginosa VIM-2 metallo-beta-lactamase | actives 0.89% (n = 290,000) | purified VIM-2, nitrocefin hydrolysis, epi-absorbance fluorescence | inhibition, % at 5.6 µM | AID 1527;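 active = inhibition above the mean of all tested compounds plus 3 SD, cutoff set per screening run, cut at about 7.5% in these data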;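 note: red hydrolysis product quenches plate fluorescence so inhibitors raise well fluorescence; 0% = enzyme with DMSO and 100% = DMSO without enzyme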
Mdm2-MdmX inh: human Mdm2/MdmX binding inhibition | actives 3% (n = 330,000) | AID 485346 | SaOS-2 split-luciferase Mdm2/MdmX complementation, luminescence | inhibition, % at 8 µM | O15151+Q00987;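 active = inhibition of at least 50% at 8 µM in the primary screen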
IMP-1 inh: inhibitors of Pseudomonas aeruginosa IMP-1 metallo-beta-lactamase; inhibition, % at 5.6 µM; actives 0.45% (n = 290,000); AID 1556; purified IMP-1, nitrocefin hydrolysis, epi-absorbance fluorescence;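 active = inhibition above the mean plus 3 SD of all compounds in the same screening run, cut at about 4.5% in these data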;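 note: 0% = IMP-1 with DMSO and 100% = DMSO wells lacking enzyme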
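System: purified IMP-1; amount: IMP-1 0.2 nM before substrate addition; compound: single dose, 5.6 µM; times: 25 °C, 15 min preincubation, 25 min reaction; signal: Epi-absorbance via hydrolysed-nitrocefin quenching of white-plate fluorescence, 480/530 nm, EDTA stop; benchmarks: DMSO with and without IMP-1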
Mdm2 MdmX conf: human Mdm2/MdmX binding inhibition, confirmed; shares compounds with Mdm2-MdmX inh; AID 489028; actives 55% (n = 10,000); luminescent assay; inhibition, % at 8 µM; in the data active = inhibition above about 40%
Full FLuc ctr: counter-screen for Mdm2/MdmX inhibitors: full-length luciferase | inhibition, % at 8 µM | SaOS-2 full-length luciferase counterscreen, luminescence | shares compounds with Mdm2-MdmX inh | actives 77% (n = 6,200);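 active = mean inhibition at 8 µM reaching about 37%, which flags the compound as non-specific, limit read from the data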;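 note: p53-null SaOS-2 cells with luciferase driven by a doxycycline-inducible promoter; compound on cells about two nights before reading with doxycycline added after day one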
* = called active by the depositor; . = no result shown.

SMILES | Jurkat NFkB inh | 697 NFkB inh | aSyn 5UTR inh | VIM-2 inh | Mdm2-MdmX inh | IMP-1 inh | Mdm2 MdmX conf | Full FLuc ctr
Cc1ccc(N2CC(C(=O)N(C)CC(=O)Nc3ccc(Cl)c(C(F)(F)F)c3)CC2=O)cc1 (configuration not stated) | 28 | 23 | 27 | . | 59* | . | 44* | 66*
C=CCn1c(Cc2cccs2)nnc1SCC(=O)Nc1cc(OC)cc(OC)c1 | 2 | 6 | 9 | 0 | 11 | -2 | . | .
Cn1cc(C(=O)c2ccc(Cl)cc2Cl)cc1C(=O)N/N=C(\N)COc1ccc(Cl)cc1 | 18 | -1 | 42 | -4 | 64* | -2 | 40* | 43*
C=CCn1cnc2c(c1=O)c1nc3ccccc3nc1n2/N=C/c1cc(OC)c(OC)c(OC)c1 | 40 | -27 | -35 | 0 | 86* | -3 | 75* | 65*
COc1ccc(NC(=O)c2cc(=O)c3ccccc3o2)cc1Cl | -18 | 6 | -18 | -1 | 52* | 0 | 47* | 95*
Cc1ccc(S(=O)(=O)/C(C#N)=C/c2c(Oc3ccc(Cl)cc3)nc3c(C)cccn3c2=O)cc1 | 7 | -5 | -39 | -5 | 59* | -2 | 8 | .
Cc1ccc2nc(SCC(=O)Nc3ccccc3N3CCOCC3)c(C#N)cc2c1 | 2 | 12 | -25 | -1 | 40 | -4 | . | .
O=C(Nc1nccs1)C1CCCN1/C=C/C(=O)C(F)(F)F (configuration not stated) | -6 | -18 | -7 | 1 | 8 | -1 | . | .
Cc1ccc(NC(=O)CSc2n[nH]c(-c3cccnc3)n2)cc1Cl | 4 | 10 | 9 | -2 | 30 | -3 | . | .
NNC(=O)C(=O)Nc1ccc(O)cc1 | -7 | 4 | 21 | -4 | 16 | -3 | . | .
O=C(COc1ccc2c3c(c(=O)oc2c1)CCC3)NCC1CCC(C(=O)O)CC1 (configuration not stated) | -10 | 13 | -9 | 7 | -6 | 0 | . | .
Cc1ccc(Cl)cc1N1CCN(C(=O)c2cc3c(=O)[nH]c4ccccc4c3n2C)CC1 | 16 | -45 | 13 | -2 | 71* | -2 | 91* | 79*
C=CCn1cnc2c(c1=O)c1nc3ccccc3nc1n2/N=C/c1cccc(OC)c1OC | 3 | 18 | . | . | 59* | . | 31 | .
COc1ccc(C)cc1S(=O)(=O)NCC(c1ccc2c(c1)OCO2)N1CCOCC1 (configuration not stated) | 5 | 0 | 7 | . | 40 | . | . | .
O=C(NCCN1C(=O)S/C(=C\c2ccccc2F)C1=O)C1=COCCO1 | 48 | -27 | -61 | . | 34 | . | . | .
COc1ccc(-c2cc(-c3ccccc3)c(C#N)c(SCC(=O)Nc3ncc(C)s3)n2)cc1 | -12 | -20 | 7 | -1 | 27 | -2 | . | .
CC[C@]12c3[nH]c4cc(CCC(=O)N(C)C)ccc4c3CCN1C(=O)[C@@H](CC(=O)NC/C=C(\C)CCC=C(C)C)C[C@@H]2C(=O)N1CCN(C(=O)c2ccco2)CC1 | . | 24 | . | . | 93* | . | 59* | 59*
COc1cc2nc(N3CCN(c4cc(C)ccc4C)CC3)nc(N)c2cc1OC | 26 | -18 | 95* | -2 | 95* | -1 | 86* | 51*
COC(=O)c1cc(NC(=O)/C=C/c2ccc3c(c2)OCO3)cc(C(=O)OC)c1 | 4 | 26 | 48 | -3 | 67* | -2 | 22 | 102*
COC(=O)[C@@H]1[C@@H](C#N)C2(c3ccccc3-c3ccccc32)N(c2ccc(Cl)cc2)N1C#N | 1 | 7 | -41 | -1 | 60* | -4 | 50* | 33
Nc1cc(=O)[nH]c(SCC(=O)Nc2ccc(S(=O)(=O)N3CCCC3)cc2)n1 | 4 | 18 | . | . | 12 | . | . | .
O=C(/C(=C/c1ccc(Cl)cc1)c1nc2ccccc2[nH]1)c1cccs1 | 40 | -137 | -178 | -2 | 81* | -2 | 100* | 51*
Cc1ccc(CCNC(=O)CCCn2nc(C)c3c(C)n(-c4ccc(C)cc4)nc3c2=O)cc1 | 11 | -16 | 31 | 0 | 26 | -1 | . | .
O=C(COC(=O)CNC(=O)c1ccc(Cl)cc1Cl)NC1CCCCC1 | 8 | -12 | -6 | -3 | 21 | -3 | . | .
CCNc1nc2c(c(=O)n(C)c(=O)n2C)n1CCCc1ccccc1 | -2 | -20 | 0 | -2 | 19 | 1 | . | .
SMILES | Jurkat NFkB inh | 697 NFkB inh | aSyn 5UTR inh | VIM-2 inh | Mdm2-MdmX inh | IMP-1 inh | Mdm2 MdmX conf | Full FLuc ctr
Cc1nc(N2CCN(c3ccccc3O)CC2)c2c(-c3ccccc3)csc2n1 | -8 | -7 | 11 | 1 | 52* | -2 | 55* | 59*
CC(OC(=O)C1=COCCO1)C(=O)NC1CCCCC1C (configuration not stated) | -2 | -5 | . | . | -9 | . | . | .
O=C(COC(=O)CCC1CCCC1)Nc1cccc(S(=O)(=O)N2CCOCC2)c1 | -36 | -11 | -34 | . | -6 | . | . | .
O=C(Cn1cnc([N+](=O)[O-])c1)Nc1cc(Oc2ccc(Cl)cc2Cl)cc([N+](=O)[O-])c1 | -2 | 12 | 17 | 0 | 56* | -3 | 26 | .
CC(C)C(NC(=O)C1CCCCC1)C(=O)NCCc1ccccc1 (configuration not stated) | 9 | 11 | 0 | 1 | 13 | -2 | . | .
Cn1nnnc1Sc1ncnc2scc(-c3ccc(F)cc3)c12 | -82 | -124 | -89 | -3 | 100* | -2 | 91* | 54*
CCN1C(N(C)CCc2cccs2)=N[C@@H](c2ccccc2)C(C(=O)OC)=C1C | 5 | 2 | 2 | 2 | -7 | -2 | . | .
O=C1Nc2ccc(Br)cc2C12NNc1ccccc1O2 (configuration not stated) | -22 | -4 | -41 | -2 | 76* | -3 | 23 | .
O=C(CSc1nnc(N2CCCC2)n1-c1ccccc1Cl)N1CCN(c2ccccn2)CC1 | 9 | 1 | . | . | 12 | . | . | .
Cn1cncc1C#Cc1c(-c2ccc(S(C)(=O)=O)cc2)sc2ccccc12 | -13 | -15 | . | . | 65* | . | 28 | .
C=CC[C@H](CC(=O)N(CCO)Cc1ccccc1)C(=O)N[C@@H](COC(=O)[C@H](CC=C)CC(=O)OC(C)(C)C)Cc1c[nH]c2ccccc12 | 6 | 9 | . | . | 23 | . | . | .
Cc1nn(-c2ccccc2)c(N2CCCC2)c1/C=N/NC(=O)c1cc(-c2cccnc2)nc2ccccc12 | 7 | 29 | 16 | -3 | 56* | -4 | 22 | .
Cc1nnc2ccc(-c3ccc(NS(=O)(=O)c4ccccc4F)cc3)nn12 | -14 | 18 | 33 | . | 18 | . | . | .
